Experimental data as given in ChEMBL document CHEMBL1126899, “Nonpeptide angiotensin II antagonists derived from 1H-pyrazole-5-carboxylates and 4-aryl-1H-imidazole-5-carboxylates” (J Med Chem, 1993).
Calls of active or inactive are those of the source. The calls are words filed in the database; no cut-off is given here.

Assays:
[1] = tested on: Rattus norvegicus; assay: Peak percent inhibition of Angiotensin II pressor response in conscious, normotensive rats at 0.1 mg/kg po; format: functional
How it was run: (§1)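 Male Sprague-Dawley rats (300–400 g), conscious, catheterized for iv dosing and for arterial pressure and heart rate. Compound given iv or po; PEG 400 vehicle in some oral cases. AII 0.1 μg/kg iv boluses at set intervals afterward. % inhibition of the MAP rise was calculated at each time point, and the peak was taken. Averaged from at least two rats unless noted.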

[2] = tested on: Rattus norvegicus; assay: Time to produce onset of action for inhibition of Angiotensin II pressor response in conscious, normotensive rats at 0.3 mg/kg po; format: functional
How it was run: (§2)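 Conscious male Sprague-Dawley rats (300–400 g), instrumented for iv dosing and arterial pressure. A single iv or po bolus of compound (PEG 400 for some oral doses), then repeated AII challenges at 0.1 μg/kg iv. […] Averaged from at least two rats unless noted.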

[3] = biological target: T1, Type-1 angiotensin II receptor (Oryctolagus cuniculus, UniProt P34976); assay: Evaluation of Angiotensin II antagonistic activity by displacement of [125I]-Sar Ile-AII at the rabbit aorta Angiotensin II receptor, type 1; format: tissue-based
T1 sequence (P34976 whole entry): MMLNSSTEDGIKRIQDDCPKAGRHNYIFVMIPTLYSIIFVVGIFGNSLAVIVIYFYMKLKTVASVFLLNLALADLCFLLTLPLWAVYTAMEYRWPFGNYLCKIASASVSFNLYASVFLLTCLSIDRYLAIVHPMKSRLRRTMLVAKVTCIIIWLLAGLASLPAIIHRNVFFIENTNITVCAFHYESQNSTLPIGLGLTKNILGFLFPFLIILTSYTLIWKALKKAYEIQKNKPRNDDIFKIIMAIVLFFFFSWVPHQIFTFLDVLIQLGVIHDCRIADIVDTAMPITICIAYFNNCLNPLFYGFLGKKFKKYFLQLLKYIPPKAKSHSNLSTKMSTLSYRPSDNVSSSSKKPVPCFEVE
How it was run: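 Rabbit aorta membranes, run without BSA. Competition against [¹²⁵I]Sar¹Ile⁸-AII, in duplicate tubes. Some values are means of two or more separate assays. Standard error is estimated at <30% of the mean.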

[4] = tested on: Rattus norvegicus; assay: Peak percent inhibition of Angiotensin II pressor response in conscious, normotensive rats at 0.1 mg/kg iv; format: functional; how it was run: as §1
[5] = tested on: Rattus norvegicus; assay: Time to produce onset of action for inhibition of Angiotensin II pressor response in conscious, normotensive rats at 0.3 mg/kg iv; format: functional; how it was run: as §2
[6] = tested on: Rattus norvegicus; assay: Peak percent inhibition of Angiotensin II pressor response in conscious, normotensive rats at 0.3 mg/kg iv; format: functional; how it was run: as §1
[7] = tested on: Rattus norvegicus; assay: Peak percent inhibition of Angiotensin II pressor response in conscious, normotensive rats at 0.3 mg/kg po; format: functional; how it was run: as §1
[8] = tested on: Rattus norvegicus; assay: Time to produce onset of action for inhibition of Angiotensin II pressor response in conscious, normotensive rats at 1 mg/kg po; format: functional; how it was run: as §2
[9] = tested on: Rattus norvegicus; assay: Time to produce onset of action for inhibition of Angiotensin II pressor response in conscious, normotensive rats at 0.1 mg/kg po; format: functional; how it was run: as §2
[10] = tested on: Rattus norvegicus; assay: Peak percent inhibition of Angiotensin II pressor response in conscious, normotensive rats at 1 mg/kg po; format: functional; how it was run: as §1
[11] = tested on: Rattus norvegicus; assay: Time to produce onset of action for inhibition of Angiotensin II pressor response in conscious, normotensive rats at 0.1 mg/kg iv; format: functional; how it was run: as §2
[12] = tested on: Rattus norvegicus; assay: Time to produce onset of action for inhibition of Angiotensin II pressor response in conscious, normotensive rats at 1 mg/kg iv; Not active; format: functional, organism-based; set-up: dose 1 mg/kg; how it was run: as §2
[13] = tested on: Rattus norvegicus; assay: Peak percent inhibition of Angiotensin II pressor response in conscious, normotensive rats at 1 mg/kg iv; format: functional; how it was run: as §1
[14] = tested on: Rattus norvegicus; assay: Time to produce onset of action for inhibition of pressor response in conscious, normotensive rats 0.3 mg/kg po (no. of animals treated); format: functional; how it was run: as §2
[15] = tested on: Rattus norvegicus; assay: Peak percent inhibition of Angiotensin II pressor response in conscious, normotensive rats at 0.3 mg/kg po (no. of animals treated); format: functional; how it was run: as §1
[16] = tested on: Rattus norvegicus; assay: Peak percent inhibition of Angiotensin II pressor response in conscious, normotensive rats at 0.3 mg/kg iv (no. of animals treated); format: functional; how it was run: as §1
[17] = tested on: Rattus norvegicus; assay: Peak percent inhibition of Angiotensin II pressor response in conscious, normotensive rats at 1 mg/kg iv (no. of animals treated); format: functional; how it was run: as §1
[18] = tested on: Rattus norvegicus; assay: Time to produce onset of action for inhibition of pressor response in conscious, normotensive rats at 0.3 mg/kg iv (no. of animals treated); format: functional; how it was run: as §2
[19] = tested on: Rattus norvegicus; assay: Peak percent inhibition of Angiotensin II pressor response in conscious, normotensive rats at 3 mg/kg po (no. of animals treated); format: functional; how it was run: as §1
[20] = tested on: Rattus norvegicus; assay: Time to produce onset of action for inhibition of pressor response in conscious, normotensive rats at 1 mg/kg iv (no. of animals treated); format: functional; how it was run: as §2
[21] = tested on: Rattus norvegicus; assay: Time to produce onset of action for inhibition of pressor response in conscious, normotensive rats at 3 mg/kg po (no. of animals treated); format: functional; how it was run: as §2
[22] = tested on: Rattus norvegicus; assay: Time to produce onset of action for inhibition of Angiotensin II pressor response in conscious, normotensive rats 1 at mg/kg iv; format: functional; how it was run: as §2
[23] = tested on: Rattus norvegicus; assay: Peak percent inhibition of Angiotensin II pressor response in conscious, normotensive rats 1 at mg/kg iv; format: functional; how it was run: as §1
[24] = tested on: Rattus norvegicus; assay: Peak percent inhibition of Angiotensin II pressor response in conscious, normotensive rats at 3 mg/kg iv (no. of animals treated); format: functional; how it was run: as §1
[25] = tested on: Rattus norvegicus; assay: Time to produce onset of action for inhibition of pressor response in conscious, normotensive rats at 3 mg/kg iv (no. of animals treated); format: functional; how it was run: as §2
[26] = tested on: Rattus norvegicus; assay: Time to produce onset of action for inhibition of pressor response in conscious, normotensive rats at 0.1 mg/kg iv (no. of animals treated); format: functional; how it was run: as §2
[27] = tested on: Rattus norvegicus; assay: Peak percent inhibition of Angiotensin II pressor response in conscious, normotensive rats at 1 mg/kg po (no. of animals treated); format: functional; how it was run: as §1
[28] = tested on: Rattus norvegicus; assay: Peak percent inhibition of Angiotensin II pressor response in conscious, normotensive rats at 0.1 mg/kg iv (no. of animals treated); format: functional; how it was run: as §1
[29] = tested on: Rattus norvegicus; assay: Time to produce onset of action for inhibition of pressor response in conscious, normotensive rats at 1 mg/kg po (no. of animals treated); format: functional; how it was run: as §2
[30] = tested on: Rattus norvegicus; assay: Time to produce onset of action for inhibition of pressor response in conscious, normotensive rats at 0.3 mg/kg po (no. of animals treated); format: functional; how it was run: as §2
[31] = tested on: Rattus norvegicus; assay: Time to produce onset of action for inhibition of Angiotensin II pressor response in conscious, normotensive rats at 0..3 mg/kg iv; format: functional; how it was run: as §2

Structure (SMILES): CCCc1nn(CC(F)(F)F)c(C(=O)O)c1Cc1ccc(-c2ccccc2-c2nn[nH]n2)cc1
- inhibition in vivo at 0.1 mg/kg [1]: 54%
- Duration [2]: >3 h
- IC50 [3]: 1.6 nM
- inhibition in vivo at 0.1 mg/kg [4]: 62%
- Duration [5]: >24 h
- inhibition in vivo at 0.3 mg/kg [6]: 93%
- inhibition in vivo at 0.3 mg/kg [7]: 66%
- Duration [8]: >23 h
- Duration [9]: ~2 h
- inhibition in vivo at 1 mg/kg [10]: 75%
- Duration [11]: ~5 h

Structure (SMILES): CCCCc1nn(-c2c(Cl)cccc2Cl)c(C(=O)OCC)c1Cc1ccc(-c2ccccc2-c2nn[nH]n2)cc1
- Duration [12]: inactive
- inhibition in vivo at 1 mg/kg [13]: 16%

Structure (SMILES): CCCCc1nc(Cl)c(CO)n1Cc1ccc(-c2ccccc2-c2nnn[nH]2)cc1 [LOSARTAN]
- Duration [14]: >3.5 h
- inhibition in vivo at 0.3 mg/kg [15]: 36%
- inhibition in vivo at 0.3 mg/kg [16]: 52%
- inhibition in vivo at 1 mg/kg [17]: 78%
- Duration [18]: 5.5 h
- inhibition in vivo at 3 mg/kg [19]: 94%
- Duration [20]: >6 h
- Duration [21]: >4.5 h

Structure (SMILES): CCCCc1nn(-c2ccccc2)c(C(=O)O)c1Cc1ccc(-c2ccccc2-c2nn[nH]n2)cc1
- Duration [22]: >6 h
- IC50 [3]: 2.9 nM
- Inhibition [23]: 96%

Structure (SMILES): CCCCc1nc(-c2ccccc2)c(C(=O)O)n1Cc1ccc(-c2ccccc2-c2nn[nH]n2)cc1
- inhibition in vivo at 3 mg/kg [24]: 100%
- IC50 [3]: 2.1 nM
- Duration [25]: >24 h

Structure (SMILES): CCCCc1nc(Cl)c(C(=O)O)n1Cc1ccc(-c2ccccc2-c2nn[nH]n2)cc1 [CARBOXYLIC ACID METABOLITE]
- inhibition in vivo at 0.3 mg/kg [15]: 63%
- Duration [26]: ~4 h
- inhibition in vivo at 1 mg/kg [27]: 72%
- inhibition in vivo at 0.3 mg/kg [16]: 100%
- Duration [18]: >29 h
- inhibition in vivo at 0.1 mg/kg [28]: 63%
- Duration [29]: >7 h
- Duration [30]: 2.8 h

Structure (SMILES): CCCc1nn(Cc2ccccc2)c(C(=O)O)c1Cc1ccc(-c2ccccc2-c2nn[nH]n2)cc1
- Duration [2]: >4 h
- IC50 [3]: 0.42 nM
- inhibition in vivo at 0.3 mg/kg [6]: 95%
- Duration [31]: >24 h
- inhibition in vivo at 0.3 mg/kg [7]: 82%
- Duration [8]: >23 h
- inhibition in vivo at 1 mg/kg [10]: 100%
